In PMC3983348 (Journal of Medicinal Chemistry, 2014):
Where two headings read alike, the source gives them in different places.

Tests used:
lung, HOP-62 [1] = test: NCI-60 five-dose assay, HOP-62; assay type: cell-based; conditions: Homo sapiens, HOP-62, read-out: cytotoxicity GI50, lung, HOP-62
Summary of the method: (§1)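 Run in the National Cancer Institute's NCI-60 human cancer cell panel. Test compounds were first screened in a one-dose assay at 10–5 M, reading growth percent relative to vehicle-treated control.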

renal, SN12C [2] = test: NCI-60 five-dose assay, SN12C; assay type: cell-based; conditions: Homo sapiens, read-out: cytotoxicity GI50, renal, SN12C
Summary of the method: as §1

melanoma, UACC-62 [3] = test: NCI-60 five-dose assay, UACC-62; assay type: cell-based; conditions: Homo sapiens, UACC-62, read-out: cytotoxicity GI50, melanoma, UACC-62
Summary of the method: as §1

breast, MCF7 [4] = test: NCI-60 five-dose assay, MCF7; assay type: cell-based; conditions: Homo sapiens, MCF7, read-out: cytotoxicity GI50, breast, MCF7
Summary of the method: as §1

prostate, DU-145 [5] = test: NCI-60 five-dose assay, DU-145; assay type: cell-based; conditions: Homo sapiens, DU-145, read-out: cytotoxicity GI50, prostate, DU-145
Summary of the method: as §1

colon, HCT-116 [6] = test: NCI-60 five-dose assay, HCT-116; assay type: cell-based; conditions: Homo sapiens, HCT-116, read-out: cytotoxicity GI50, colon, HCT-116
Summary of the method: as §1

ovarian, OVCAR-3 [7] = test: NCI-60 five-dose assay, OVCAR-3; assay type: cell-based; conditions: Homo sapiens, OVCAR-3, read-out: cytotoxicity GI50, ovarian, OVCAR-3
Summary of the method: as §1

colon, HCT-116 [8] = conditions: read-out: cytotoxicity GI50, colon, HCT-116; five-dose assay; cited from earlier work
CNS, SF-539 = conditions: read-out: cytotoxicity GI50, CNS, SF-539; five-dose assay; cited from earlier work
[9] = tested on: panel of 60 different human cancer cell lines; conditions: mean graph midpoint, five-dose assay; cited from earlier work
recombinant Top1 [10] = target: T1, recombinant Top1 (Homo sapiens, UniProt P11387); set-up: key to the marks not given beside the values; conditions: score based on the activity of 1 μM camptothecin; cited from earlier work
T1 sequence (P11387 1-765): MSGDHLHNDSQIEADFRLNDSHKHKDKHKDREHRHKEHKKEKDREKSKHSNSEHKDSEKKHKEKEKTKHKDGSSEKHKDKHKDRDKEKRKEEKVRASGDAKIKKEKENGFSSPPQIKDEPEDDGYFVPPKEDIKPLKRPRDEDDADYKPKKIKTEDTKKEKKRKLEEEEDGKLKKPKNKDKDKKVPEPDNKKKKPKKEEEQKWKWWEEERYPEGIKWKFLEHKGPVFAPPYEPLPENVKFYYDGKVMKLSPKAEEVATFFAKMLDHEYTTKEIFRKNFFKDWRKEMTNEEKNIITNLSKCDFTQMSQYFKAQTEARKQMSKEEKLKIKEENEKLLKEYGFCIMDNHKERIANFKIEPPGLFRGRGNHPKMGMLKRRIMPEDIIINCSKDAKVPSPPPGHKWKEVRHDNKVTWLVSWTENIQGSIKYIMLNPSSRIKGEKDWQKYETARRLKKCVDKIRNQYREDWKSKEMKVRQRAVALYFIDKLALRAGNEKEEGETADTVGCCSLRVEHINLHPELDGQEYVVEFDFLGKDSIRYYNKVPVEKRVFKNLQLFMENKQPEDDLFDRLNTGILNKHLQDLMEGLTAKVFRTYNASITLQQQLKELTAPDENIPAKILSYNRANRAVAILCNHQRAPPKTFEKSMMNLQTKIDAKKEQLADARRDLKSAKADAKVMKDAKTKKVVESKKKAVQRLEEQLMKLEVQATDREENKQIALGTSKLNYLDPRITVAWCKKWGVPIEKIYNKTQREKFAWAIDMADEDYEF

lung, HOP-62 [11] = conditions: read-out: cytotoxicity GI50, lung, HOP-62; five-dose assay; cited from earlier work
prostate, DU-145 [12] = conditions: read-out: cytotoxicity GI50, prostate, DU-145; five-dose assay; cited from earlier work
breast, MCF7 [13] = conditions: read-out: cytotoxicity GI50, breast, MCF7; five-dose assay; cited from earlier work
renal, SN12C [14] = conditions: read-out: cytotoxicity GI50, renal, SN12C; five-dose assay; cited from earlier work
ovarian, OVCAR-3 [15] = conditions: read-out: cytotoxicity GI50, ovarian, OVCAR-3; five-dose assay; cited from earlier work
melanoma, UACC-62 [16] = conditions: read-out: cytotoxicity GI50, melanoma, UACC-62; five-dose assay; cited from earlier work
recombinant Top1 [17] = target: T1, recombinant Top1; test: Top1-mediated DNA cleavage assay; assay type: biochemical; conditions: compound-induced DNA cleavage, score based on the activity of 1 μM camptothecin
∼60 cancer cell lines = test: NCI-60 one-dose assay; assay type: cell-based; conditions: Homo sapiens, read-out: mean growth, %, 10 μM compound, one-dose assay, relative to vehicle-treated control
Summary of the method: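 Single-dose screen at 10–5 M across the ~60 human cancer cell lines of the NCI-60 panel. Growth percent of treated cells was expressed relative to vehicle-treated controls and averaged over the panel.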

[18] = tested on: panel of 60 different human cancer cell lines; test: NCI-60 five-dose assay, mean graph midpoint; assay type: cell-based; conditions: mean graph midpoint of growth inhibition, five-dose assay 10^–8 to 10^–4 M

Top1 cleavage (recombinant Top1 [17])	SMILES	GI50 (lung, HOP-62 [1]) [nM]	GI50 (renal, SN12C [2]) [nM]	GI50 (melanoma, UACC-62 [3]) [nM]	GI50 (breast, MCF7 [4]) [nM]	GI50 (prostate, DU-145 [5]) [nM]	GI50 (colon, HCT-116 [6]) [nM]	GI50 (ovarian, OVCAR-3 [7]) [nM]	GI50 (colon, HCT-116 [8]) [nM]	GI50 (CNS, SF-539) [nM]	MGM [9] [µM]	Top1 cleavage (recombinant Top1 [10])	GI50 (lung, HOP-62 [11]) [nM]	GI50 (prostate, DU-145 [12]) [nM]	GI50 (breast, MCF7 [13]) [nM]	GI50 (renal, SN12C [14]) [nM]	GI50 (ovarian, OVCAR-3 [15]) [nM]	GI50 (melanoma, UACC-62 [16]) [nM]	activity at 10 µM (∼60 cancer cell lines) [%]	MGM [18] [µM]
	CC[C@@]1(O)C(=O)OCc2c1cc1n(c2=O)Cc2cc3ccccc3nc2-1 [Compound 1, camptothecin, reference compound]	10	20	10	10	10	30	220												
	COc1cc2c3c(n(CCCN4CCOCC4)c(=O)c2cc1OC)-c1cc2c(cc1C3=O)OCO2 [Compound 4, 2,3-Dimethoxy-6-(3-morpholinopropyl)-5,6-dihydro-8,9-methylenedioxy-5,12-dioxoindeno[1,2-c]isoquinoline]								1150	40	4.64 ± 1.25	++++	1780	155	370	813	74100	30		
	COc1cc2c3c(n(CCCn4ccnc4)c(=O)c2cc1OC)-c1cc2c(cc1C3=O)OCO2 [Compound 5, 6-(3-(1H-Imidazol-1-yl)propyl)-2,3-dimethoxy-5,6-dihydro-8,9-methylendioxy-5,12-dioxoindeno[1,2-c]isoquinoline]								< 10	37	0.079 ± 0.023	++++	< 10	< 10		< 10	85	< 10		
++++	O=C1c2ccccc2-c2c1c1ccc([N+](=O)[O-])cc1c(=O)n2C[C@H](O)[C@@H](O)[C@@H](O)[C@H](O)CO [Compound 69, (2′S,3′R,4′S,5′R)-5,6-Dihydro-6-(2′,3′,4′,5′,6′-pentahydroxyhexyl)-3-nitro-5,11-dioxo-11H-indeno[1,2-c]isoquinoline]						3390												51.5 to 73.2	7.94
